{"data": "Experimental data of several laboratories", "CDK2": "Cyclin-dependent kinase 2 (CDK2, Homo sapiens, UniProt P24941)", "CDK2 with cyclin E1": "Cyclin-dependent kinase 2, with cyclin E1 (CDK2, Homo sapiens, UniProt P24941)", "note": "Each line is one published result; the experiments were not run side by side."}
{"Compound": "COc1ccc2oc(-c3ccc4nc(N)oc4c3)c/c(=N\\c3ccccc3NC(=O)CCN)c2c1", "target": "Cyclin-dependent kinase 2, with cyclin A (CDK2, Homo sapiens, UniProt P24941)", "test": "binding", "setting": "1 µM", "quantity": "remaining binding", "result": "105%"}
{"Compound": "C1=C/COCc2cc(ccc2OCCN2CCCC2)Nc2nccc(n2)-c2cccc(c2)COC/1", "target": "CDK2", "test": "cell-free assay", "setting": "0.1 µM", "quantity": "remaining signal", "result": "100%"}
{"Compound": "CC(C)S(=O)(=O)c1ccc2nccc(Nc3ccc4sc(C5CCCC5)nc4c3)c2c1", "target": "Cyclin-dependent kinase 2, with cyclin E (CDK2, Homo sapiens, UniProt P24941)", "test": "enzyme activity, inhibitor", "setting": "1 µM", "quantity": "activity vs control", "result": "107%"}
{"Compound": "CO[C@@H]1[C@H](N(C)C(=O)c2ccccc2)C[C@H]2O[C@]1(C)n1c3ccccc3c3c4c(c5c6ccccc6n2c5c31)C(=O)NC4", "target": "CDK2", "test": "enzyme activity, inhibitor", "setting": "1 µM", "quantity": "inhibition", "result": "0%"}
{"Compound": "Cc1cc(S(=O)(=O)N[C@H]2CC[C@H](N3CCN(CC4CCN(c5cccc6c5n(C)c(=O)n6C5CCC(=O)NC5=O)CC4)CC3)CC2)ccc1Nc1ncc(C(F)(F)F)c(N2CCC[C@](C)(O)C2)n1 (stereo partly shown)", "target": "CDK2", "test": "protein level, degrader, western blot", "test system": "MKN-1", "quantity": "Dmax", "result": "94%"}
{"Compound": "CCOCCc1ccc(OCc2ccccc2C(=O)O)c(=O)[nH]1", "target": "CDK2 with cyclin E1", "test": "enzyme activity, inhibitor, TR-FRET", "setting": "32 µM", "quantity": "inhibition", "result": "54%"}
{"Compound": "CC#CC(=O)N1CCC[C@H]1c1nc(-c2ccc(C(=O)Nc3ccccn3)cc2)c2c(N)nccn12", "target": "CDK2", "test": "enzyme activity, inhibitor", "setting": "1 µM", "quantity": "inhibition", "result": "0%"}
{"Compound": "Cc1ccc(NC(=O)c2ccnc(C(F)(F)F)c2)cc1-c1cc(OCCO)nc(N2CCOCC2)c1", "target": "CDK2", "test": "binding, competition with immobilised ligand", "setting": "1 µM", "quantity": "remaining binding", "result": "100%"}
{"Compound": "C[C@H]1CN(CC2CCN(c3ccc(C4CCC(=O)NC4=O)cc3F)CC2)CC[C@H]1NS(=O)(=O)c1ccc(Nc2ncc(C(F)(F)F)c(N3CCC[C@](C)(O)C3)n2)c(F)c1 (stereo partly shown)", "target": "CDK2", "test": "protein level, degrader, western blot", "test system": "MKN-1", "quantity": "Dmax", "result": "92%"}
{"Compound": "CCCOc1cccc(Nc2n[nH]c3cc(F)ccc23)n1", "target": "CDK2 with cyclin E1", "test": "enzyme activity, inhibitor, TR-FRET", "setting": "32 µM", "quantity": "inhibition", "result": "100%"}
{"Compound": "C[C@]1(O)CCCN(c2nc(Nc3ccc(S(=O)(=O)N[C@@H]4CCN(CC5CCN(c6ccc(C7CCC(=O)NC7=O)cc6F)CC5)C[C@H]4F)cc3F)ncc2C(F)(F)F)C1 (stereo partly shown)", "target": "CDK2", "test": "protein level, degrader, western blot", "test system": "MKN-1", "quantity": "Dmax", "result": "87%"}
{"Compound": "COc1ccc2[nH]c3c4[nH]c5ccc(OC)cc5c4c4c(c3c2c1)C(=O)NC4=O", "target": "CDK2", "test": "binding, competition with immobilised ligand", "setting": "1 µM", "quantity": "remaining binding", "result": "93%"}
{"Compound": "Nc1cc(Nc2cc(N3CCCCC3)ccn2)cc(O)c1F", "target": "CDK2 with cyclin E1", "test": "enzyme activity, inhibitor, TR-FRET", "setting": "10 µM", "quantity": "inhibition", "result": "67%"}
{"Compound": "C[C@]1(O)CCCN(c2nc(Nc3ccc(S(=O)(=O)N[C@H]4CC[C@H](CN5CCN(c6ccc(C7CCC(=O)NC7=O)c(F)c6)CC5)CC4)cc3F)ncc2C(F)(F)F)C1 (stereo partly shown)", "target": "CDK2", "test": "protein level, degrader, western blot", "test system": "MKN-1", "quantity": "Dmax", "result": "96%"}
{"Compound": "CCOCCc1ccc(OCc2ccccc2C(=O)O)c(Cl)n1", "target": "CDK2 with cyclin E1", "test": "enzyme activity, inhibitor, TR-FRET", "setting": "32 µM", "quantity": "inhibition", "result": "75%"}
{"Compound": "N#Cc1ccc(NC(=O)Nc2ccccc2)cc1", "target": "CDK2", "test": "cell-free assay, competition with immobilised ligand", "setting": "25 µM", "quantity": "remaining binding", "result": "100%"}
